Experimental data gathered from unrelated publications.
Target: Dual specificity protein kinase CLK3 (CLK3, Homo sapiens, UniProt P49761)
Method: competition with immobilised ligand

Structure (SMILES)	assay	setting	remaining binding
FC(F)(F)Oc1cccc(-c2cnc3ccc(-c4ccncc4)nn23)c1	cell-free assay	5 µM	8.1%
Cc1cnc(Nc2ccc(C(=O)N3CCC(N4CCCC4)CC3)cc2)nc1-c1cc2ccccc2s1	binding	1 µM	7%
COc1cnc(Nc2cccc(S(N)(=O)=O)c2)nc1N1CCN(c2ccccc2)C(=O)C1	binding	1 µM	100%
COc1ncc2cc3ccccc3nc2c1C#N	cell-free assay	5 µM	94%
O=C(Nc1c[nH]nc1C(=O)NC1CCNCC1)c1cc(F)cc(F)c1	binding	1 µM	100%
CO[C@@H](C)c1c(Nc2ccc([C@@H](N(C)C(=O)C3CCS(=O)(=O)CC3)C(F)(F)F)cc2)cnc2cc(Cl)nn12	cell-free assay	1 µM	87%
O=C(c1ccc(Nc2nccc(-c3cc4ccccc4s3)n2)cc1)N1CCC(N2CCCC2)CC1	binding	1 µM	73%
CCN1CCN(Cc2ccc(C(=O)Nc3ccc(C)c(Oc4ccc5c(c4)CC(=O)N5)c3)cc2C(F)(F)F)CC1	binding	1 µM	100%
CCOC(=O)c1cc2cc(-c3cc(C(=O)NCc4ccc(C(=O)O)cc4)nn3C)ccc2[nH]1	cell-free assay	0.1 µM	83%
O=C(c1ccc(Nc2ncc(Cl)c(-c3ccc(Cl)s3)n2)cc1)N1CCC(N2CCCC2)CC1	binding	1 µM	15%
Nc1c(C(=O)NCc2ccc(C(=O)NCCCC3CCCCC3)cc2)cnn1-c1ccccc1	cell-free assay	0.1 µM	95%
CN(CCCC(F)(F)F)c1nccc(-c2cnn3ncccc23)n1	binding	1 µM	84%
CN(C(=O)c1ccccc1)c1cc(N(C)c2ccc3c(c2)CCc2ccc(C(=O)NCCN4CCOCC4)cc2C3=O)ccc1F	cell-free assay	1 µM	100%
C=CC(=O)N1CCC(C(=O)NCC(=O)N2CCN(c3nc(-c4cnc(N)nc4C(F)F)nc(N4CCOCC4)n3)CC2)CC1	binding	1 µM	97%
